Reference: ChEMBL document CHEMBL1158134, “Low-abundance kutznerides from Kutzneria sp. 744” (2006)
Converted amounts (≈) assume the structure as drawn. The source made the active and inactive calls. The rule behind the calls is not given here.

Tests used:
[1] = tested on: Fusarium culmorum; assay: Antimicrobial activity against Fusarium culmorum at 27 to 28 degC after 72 hrs in dark; format: functional
In short: (§1)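 MIC by microtiter bioassay scoring inhibition of spore germination or cell growth. Compounds in MeOH were dried in the wells, then 100 µL of spore or cell suspension (10^4 spores/mL or cells/mL) in appropriate medium was added. The top concentration tested was 230 to 590 µM. Controls were untreated suspension and sterile medium. Growth was scored visually on a 0–3 scale. Run in triplicate, repeated once.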

[2] = tested on: Drechslera; assay: Antimicrobial activity against Drechslera sorokiniana at 27 to 28 degC after 48 hrs in dark; format: functional; in short: as §1
[3] = tested on: Pseudomonas savastanoi pv. savastanoi; assay: Antimicrobial activity against Pseudomonas savastanoi pv. savastanoi up to 590 uM at 27 to 28 degC after 24 hrs in dark; format: functional, organism-based; in short: as §1
[4] = tested on: Candida albicans; assay: Antimicrobial activity against Candida albicans up to 590 uM at 37 degC after 24 hrs in dark; format: functional, organism-based; in short: as §1
[5] = tested on: Staphylococcus aureus; assay: Antimicrobial activity against Staphylococcus aureus at 37 degC after 24 hrs in dark; format: functional; in short: as §1
[6] = tested on: Aspergillus fumigatus; assay: Antimicrobial activity against Aspergillus fumigatus up to 590 uM at 27 to 28 degC after 96 hrs in dark; format: functional, organism-based; in short: as §1
[7] = tested on: Pectobacterium carotovorum; assay: Antimicrobial activity against Erwinia carotovora at 27 to 28 degC after 24 hrs in dark; format: functional; in short: as §1

Row | Compound | MIC [1] [µM] | MIC [2] [µM] | MIC [5] [µM] | MIC [7] [µM] | Activity [3] | Activity [4] | Activity [6]
1 | COC[C@@H]1NC(=O)[C@@H]2CCC=NN2C(=O)[C@H](C(C)(C)C)OC(=O)[C@@H](C2(C)CC2)NC(=O)[C@@H]2C[C@@]3(O)c4ccc(Cl)c(Cl)c4N[C@H]3N2C(=O)[C@@H]([C@H](O)CC(=O)O)NC1=O [KUTZNERIDE 4] | > 590 | > 590 | 140 (≈ 119 µg/mL) | 120 (≈ 102 µg/mL) | inactive | inactive | inactive
2 | COC[C@@H]1NC(=O)[C@@H]2CCCNN2C(=O)[C@H](C(C)C)OC(=O)[C@@H](C2(C)CC2)NC(=O)[C@@H]2C[C@@]3(O)c4ccc(Cl)c(Cl)c4N[C@H]3N2C(=O)[C@@H]([C@H](O)CC(=O)O)NC1=O [KUTZNERIDE 5] | > 240 | > 240 | 120 (≈ 101 µg/mL) | 120 (≈ 101 µg/mL) |  |  | 
3 | COC[C@@H]1NC(=O)[C@@H]2CCCNN2C(=O)[C@H](C(C)C)OC(=O)[C@@H](C2(C)CC2)NC(=O)[C@@H]2C[C@@]3(O)c4ccc(Cl)c(Cl)c4N[C@H]3N2C(=O)[C@@H]([C@@H](O)CC(=O)O)NC1=O [KUTZNERIDE 7] | > 420 | > 420 | 120 (≈ 101 µg/mL) | 180 (≈ 151 µg/mL) |  |  | 
4 | CN[C@@H]1[C@H](O[C@H]2[C@H](O[C@H]3[C@H](O)[C@@H](O)[C@H](N=C(N)N)[C@@H](O)[C@@H]3N=C(N)N)O[C@@H](C)[C@]2(O)C=O)O[C@@H](CO)[C@H](O)[C@H]1O [STREPTOMYCIN] |  |  | 17 (≈ 9.89 µg/mL) |  |  |  | 

Second part, led by results:

Row | MIC [1] [µM] | MIC [2] [µM] | MIC [5] [µM] | MIC [7] [µM] | Compound | Activity [3] | Activity [4] | Activity [6]
5 | 40 (≈ 37 µg/mL) | 4 (≈ 3.7 µg/mL) |  |  | C[C@@H]1[C@H](O)[C@@H](C)/C=C/C=C/C=C/C=C/C=C/C=C/C=C/[C@H](O[C@@H]2O[C@H](C)[C@@H](O)[C@H](N)[C@@H]2O)C[C@@H]2O[C@](O)(C[C@@H](O)C[C@@H](O)[C@H](O)CC[C@@H](O)C[C@@H](O)CC(=O)O[C@H]1C)C[C@H](O)[C@H]2C(=O)O [AMPHOTERICIN B] |  |  | 
6 | 210 (≈ 179 µg/mL) | 230 (≈ 197 µg/mL) | 12 (≈ 10.3 µg/mL) | 60 (≈ 51.3 µg/mL) | COC[C@@H]1NC(=O)[C@@H]2CCCNN2C(=O)[C@H](C(C)(C)C)OC(=O)[C@@H](C2(C)CC2)NC(=O)[C@@H]2C[C@@]3(O)c4ccc(Cl)c(Cl)c4N[C@H]3N2C(=O)[C@@H]([C@@H](O)CC(=O)O)NC1=O [KUTZNERIDE 1] | inactive | inactive | inactive
7 | 70 (≈ 62.2 µg/mL) | 110 (≈ 97.8 µg/mL) | 6 (≈ 5.34 µg/mL) | 6 (≈ 5.34 µg/mL) | COC[C@@H]1NC(=O)[C@@H]2C[C@@H](Cl)CNN2C(=O)[C@H](C(C)(C)C)OC(=O)[C@@H](C2(C)CC2)NC(=O)[C@@H]2C[C@@]3(O)c4ccc(Cl)c(Cl)c4N[C@H]3N2C(=O)[C@@H]([C@@H](O)CC(=O)O)NC1=O [KUTZNERIDE 2] | inactive | inactive | inactive
8 | 260 (≈ 222 µg/mL) | 260 (≈ 222 µg/mL) | 9 (≈ 7.69 µg/mL) | 12 (≈ 10.3 µg/mL) | COC[C@@H]1NC(=O)[C@@H]2CCCNN2C(=O)[C@H](C(C)(C)C)OC(=O)[C@@H](C2(C)CC2)NC(=O)[C@@H]2C[C@@]3(O)c4ccc(Cl)c(Cl)c4N[C@H]3N2C(=O)[C@@H]([C@H](O)CC(=O)O)NC1=O [KUTZNERIDE 3] | inactive | inactive | inactive
9 | > 230 | > 400 | > 230 | > 230 | COC[C@@H]1NC(=O)[C@@H]2C[C@@H](O)C=NN2C(=O)[C@H](C(C)(C)C)OC(=O)[C@@H](C2(C)CC2)NC(=O)[C@@H]2C[C@@]3(O)c4ccc(Cl)c(Cl)c4N[C@H]3N2C(=O)[C@@H]([C@H](O)CC(=O)O)NC1=O [KUTZNERIDE 6] |  |  | 
10 | 110 (≈ 97.8 µg/mL) | 230 (≈ 205 µg/mL) | 6 (≈ 5.34 µg/mL) | 6 (≈ 5.34 µg/mL) | COC[C@@H]1NC(=O)[C@@H]2C[C@@H](Cl)CNN2C(=O)[C@H](C(C)(C)C)OC(=O)[C@@H](C2(C)CC2)NC(=O)[C@@H]2C[C@@]3(O)c4ccc(Cl)c(Cl)c4N[C@H]3N2C(=O)[C@@H]([C@H](O)CC(=O)O)NC1=O [KUTZNERIDE 8] |  |  | 
11 | > 230 | > 230 | 60 (≈ 51.2 µg/mL) | 230 (≈ 196 µg/mL) | COC[C@@H]1NC(=O)[C@@H]2CCC=NN2C(=O)[C@H](C(C)(C)C)OC(=O)[C@@H](C2(C)CC2)NC(=O)[C@@H]2C[C@@]3(O)c4ccc(Cl)c(Cl)c4N[C@H]3N2C(=O)[C@@H]([C@@H](O)CC(=O)O)NC1=O [KUTZNERIDE 9] |  |  | 
